A selection: hits, their analogues and other compounds. The true share with any hit is near 0.64%.
HEK293 NFkB inh – inhibitors of the PMA/ionomycin-induced NF-kB reporter in HEK293 cells. HEK-293 NF-kB luciferase reporter, luminescence. inhibition, % at 3 µM. 0.21% of 62,000 active. AID 465;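 active = inhibition above the mean of all tested compounds plus 3 SD, cut at about 40% in these data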
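System: NF-kB luciferase reporter HEK-293 cells | Replication: Single test | Control set: DMSO vs reference inhibitor | Evaluation: % inhibition | Schedule: 1 h pretreatment, 16 h stimulation, 37 °C | Probe or stimulus: PMA with ionomycin | Compound dosing: One dose, 3 µM | Detection: Luciferase luminescence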
ROCK2 inh – ROCK2 (human) kinase inhibition; purified ROCK2, Kinase-Glo ATP depletion luminescence; inhibition, % at 6 µM; 0.35% of 60,000 active;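 active = inhibition above the screen-wide mean inhibition plus 3 SD, cut at about 18% in these data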
PKA inh – blocks human protein kinase A activity | P17612 | PKA Kemptide phosphorylation, Kinase-Glo ATP luminescence | inhibition, % at 6 µM | 0.1% of 65,000 active | AID 524;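 active = inhibition above the screen-wide mean inhibition plus 3 SD, cut at about 21% in these data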
JNK3 inh – blocks human JNK3 kinase activity | inhibition, % at 8 µM | purified JNK3 kinase activity, HTS | P53779 | 0.61% of 60,000 active; in the data active = inhibition above about 17%
Target sequence (P53779 whole entry, looked up): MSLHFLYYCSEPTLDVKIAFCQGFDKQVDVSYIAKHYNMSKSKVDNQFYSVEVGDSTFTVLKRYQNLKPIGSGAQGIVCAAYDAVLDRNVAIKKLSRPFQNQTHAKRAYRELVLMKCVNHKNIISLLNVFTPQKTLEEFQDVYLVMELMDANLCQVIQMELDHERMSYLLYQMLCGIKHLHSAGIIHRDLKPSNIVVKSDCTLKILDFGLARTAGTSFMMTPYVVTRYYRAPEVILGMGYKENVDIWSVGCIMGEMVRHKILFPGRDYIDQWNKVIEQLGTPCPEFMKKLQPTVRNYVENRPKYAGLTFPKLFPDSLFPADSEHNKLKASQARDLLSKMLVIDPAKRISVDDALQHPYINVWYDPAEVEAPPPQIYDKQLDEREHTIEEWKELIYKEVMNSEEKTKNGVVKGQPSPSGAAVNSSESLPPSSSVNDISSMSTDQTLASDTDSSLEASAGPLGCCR
Each line names hits and unclear results; the compound was inactive in the other large screens.

CCOC(=O)c1c(C)[nH]c2ccc(O)cc12	JNK3 inh 18
CCCN1C=CC(=C2C(=O)c3ccccc3C2=O)C=C1	HEK293 NFkB inh 86, JNK3 inh 56
CCOC(=O)Nc1cccc(OCC(=O)Nc2ccccc2OC)c1	none
Cc1cccc(-n2ncc3c(N(C)C4CCCCC4)ncnc32)c1	HEK293 NFkB inh 62
Cc1cc(C(=O)CN2C(=O)c3ccccc3S2(=O)=O)c(C)n1CC1CCCO1 (centres undefined)	HEK293 NFkB inh 84
CC(=O)Nc1nc(C)c(-c2csc(Nc3ccc(O)cc3)n2)s1	JNK3 inh 18
CCOc1ncccc1C(=O)OCc1cc(=O)n2c(n1)sc1ccccc12	none
Cc1cccc(/N=C/c2c(O)[nH]c3ccccc23)n1	JNK3 inh 30
Cn1c(=O)n(CCc2ccccc2)c(=O)c2c1nc1n2CCCN1c1ccc(F)cc1	none
COc1ccccc1NC(=O)COc1ccc(CO)cc1Cl	JNK3 inh 19
O=C1c2ccccc2C(=O)N1Cc1ccco1	none
Cn1c(C(=O)NCc2ccco2)cc2c(=O)[nH]c3ccccc3c21	JNK3 inh 47
CCCn1c(=O)n(C)c(=O)c2c3oc(=O)c(NC(=O)c4ccc(F)cc4)cc3[nH]c21	none
O=S(=O)(NCCc1ccncc1)c1ccc(S(=O)(=O)N2CCCCCC2)cc1	none
COc1ccc(C(C)=O)cc1COC(=O)c1ccc(OCc2c(C)noc2C)cc1	none
CC1CC(C)(C)Nc2ccc(OC(=O)c3ccco3)cc21 (centres undefined)	HEK293 NFkB inh 58
O=C(N1CCCC1)N1CCN(c2ncnc3c(-c4ccc(Cl)cc4)nsc23)CC1	none
Cc1ccc2nc(C)cc(OCC(=O)O)c2c1	none
CCOC(=O)c1cccc(NC(=O)CN(c2ccc(C)cc2)S(=O)(=O)c2c(C)n[nH]c2C)c1	none
c1ccc(-c2cccc(-c3ccccn3)n2)nc1	HEK293 NFkB inh 86
CCOc1ccc(/C(O)=C2\C(=O)C(=O)N(c3cc(C)on3)C2c2ccccc2OC)cc1 (centres undefined)	JNK3 inh 21
CCOC(=O)c1cccc(C(=O)OCC)n1	none
CCN1C=CC(=C2C(=O)c3ccccc3C2=O)C=C1	HEK293 NFkB inh 50, JNK3 inh 62
CC(C)C(NC(=O)C1CCCCC1)C(=O)Nc1ccncc1 (centres undefined)	ROCK2 inh 76
Nc1c(Br)cc(Br)c(N2CCCC2=O)c1Br	none
CCN1C(=O)N(CC)C(O)(c2ccccc2)C1(O)c1ccccc1 (centres undefined)	ROCK2 inh 34
COc1ccc2nc(C)cc(N3CCOCC3)c2c1	none
Cc1nc(COC(=O)c2c(C)nn(-c3ccccc3)c2C)cs1	none
COc1ccc2oc(=O)c(C(=O)N3CCN(C45CC6CC(CC(C6)C4)C5)CC3)cc2c1	none
Cc1cc(Cl)ccc1OCc1nc(-c2ccc(O)cc2)n[nH]1	ROCK2 inh 27
Cc1n[nH]c(C)c1S(=O)(=O)N(CC(=O)NC1CCCC1)c1ccc(C(C)C)cc1	none
O=NC1=C(c2c(O)[nH]c3ccccc23)CCCC1	none
Cc1cc(N2CCOCC2)c2c(N)c(C)cc(C)c2n1	ROCK2 inh 19
COc1ccc(CC(=O)Nc2cc(C)ccn2)cc1	JNK3 inh 27
Cc1ccc(C(=O)C2=C(O)C(=O)N(CCCn3ccnc3)C2c2ccc(OC(C)C)cc2)o1 (centres undefined)	JNK3 inh 27
Nc1cccc2cnccc12	ROCK2 inh 26
O=C1CC(c2ccc(Cl)c(Cl)c2)CC(O)=C1C=NCCN1CCNCC1 (centres undefined)	none
COCCCN=C(c1ccco1)n1c(=S)nc(-c2ccco2)n(CCCOC)c1=S	none (no result: ROCK2 inh, JNK3 inh)
CCOC(=O)C1=C(C)NC(=O)NC1c1ccc2c(c1)OCCO2 (centres undefined)	none
CCCCCn1c(=NC(C)=O)c(C#N)cc2c(=O)n3cccc(C)c3nc21	none
O=C(Nc1ccc2c(c1)OCO2)C1CCN(Cc2cnn(-c3ccccc3)c2-n2cccc2)CC1	none (no result: ROCK2 inh, JNK3 inh)
CC1=CC(=C2C(=O)c3ccccc3C2=O)C=C(C)N1Cc1ccco1	JNK3 inh 34
CCn1cc(C(=O)Nc2ccc(NC(=O)c3ccco3)cc2)c(=O)c2ccc(C)nc21	none
CCn1c(=O)c(C2=NS(=O)(=O)c3ccccc3N2)c(O)c2ccccc21	none
Brc1ccc(-c2nn3c(-c4ccco4)nnc3s2)o1	JNK3 inh 25
Cc1cc(NC(=O)COC(=O)C(Nc2ccc(C(F)(F)F)cc2Cl)C(C)C)no1 (centres undefined)	none
COC(=O)c1sccc1NC(=O)C1CC=CCC1C(=O)O (centres undefined)	JNK3 inh 28
CCOC(=O)c1ccc2[nH]c3c(c2c1)CCCCC3=O	JNK3 inh 24
COc1ccc(C(C)=O)cc1COC(=O)c1c(C)noc1C	JNK3 inh 24
CC1=CC(=C2C(=O)c3ccccc3C2=O)C=C(C)O1	none
Cc1cnc(-c2nnc(N(C)C(=O)c3ccncc3)s2)cn1	none
Cc1cc2c(ccc3[nH]onc32)n1	ROCK2 inh 18, PKA inh 29
Cc1cc(C(=O)NCc2ccco2)cs1	none
COc1ccc2[nH]c(=O)c3c(c2c1)OC(C)(C)C=C3	ROCK2 inh 23
Cc1ccc(-c2nsc3c(N4CCC(C(N)=O)CC4)ncnc23)cc1	HEK293 NFkB inh 42
O=S1(=O)C=C(Sc2nc3ccccc3s2)c2ccccc21	HEK293 NFkB inh 46
COC(=O)c1[nH]c2ccc(C)cc2c1NC(=O)CN1CCCCC1C (centres undefined)	none
CN1C=CC(=C2C(=O)c3ccccc3C2=O)C=C1	JNK3 inh 32
CCOc1ccc(C2C(C(=O)c3ccco3)=C(O)C(=O)N2CCCn2ccnc2)cc1 (centres undefined)	none
COc1ccc(-n2ncc3c(N(C)C4CCCCC4)ncnc32)cc1	HEK293 NFkB inh 46
CCOC(=O)c1cccc2c1-c1ccccc1/C2=N/O	JNK3 inh 53
O=S(=O)(c1ccc2c(c1)OCCO2)N1CCC(n2cnc3cc(F)ccc32)CC1	JNK3 inh 25
Oc1[nH]c2ccccc2c1C=Nc1ccc2c(c1)OCCO2	JNK3 inh 35
COC(=O)Cn1cnc(=O)c(C#N)c1/C=C/N(C)C	none
COc1ccccc1NC(=O)NCCN1C(=O)C2C3C=CC(C3)C2C1=O (centres undefined)	none
CC1Cc2ccccc2N1C(=O)CCn1c(=O)sc2ccccc21 (centres undefined)	none
COc1cccc(C=Nc2cccnc2)c1O	HEK293 NFkB inh 46
CCOC(=O)c1c2n(c3ccc(O)cc13)CCC2	none (no result: ROCK2 inh, JNK3 inh)
Fc1cc2nc(-c3ccncc3)[nH]c2cc1F	PKA inh 24 (no result: ROCK2 inh, JNK3 inh)
Cc1ccnc(NC(=O)CCC2CCCCC2)c1	none
COc1ccc(-n2ncc3c(N4CCC(C)CC4)ncnc32)cc1	none
CCN1C(=O)N(C)C2(c3ccccc3)N(C)C(=O)N(C)C12c1ccccc1 (centres undefined)	none
Cc1ccc2[nH]c3c(N4CCCCCC4)ncnc3c2c1	none (no result: HEK293 NFkB inh)
CSC1=Nc2sc3c(c2C2=NCCN12)CC(C)(C)OC3	none (no result: HEK293 NFkB inh)
Cc1cccc(-n2ncc3c(N(CCO)CCO)ncnc32)c1	none
c1nc(N2CCCC2)c2[nH]cnc2n1	PKA inh 22 (no result: ROCK2 inh, JNK3 inh)
Cc1nc(N)sc1-c1csc(Nc2ccccc2)n1	none
